In the library only some 1.3% were active in any assay of this set; here they are far more common.
H9c2 TAG inh – reduces triacylglycerol accumulation in H9c2 cells; Nile Red lipid (TAG) fluorescence; cells loaded with 200 µM oleic acid; inhibition, % at 12.5 µM; 0.66% of 230,000 active;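 active means pattern-corrected inhibition of lipid staining of at least 50% with the nuclear-stain viability signal not falling by more than 50%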
Efflux pump mplx – blocks antifungal efflux pumps in multiplex yeast assay; inhibition, % at 10 µM; S. cerevisiae Candida pump triplex, Nile Red efflux; 0.44% of 330,000 active; AID 485275;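 active means plate passing quality check with inhibition over a set limit, or well fluorescence over plate mean plus 4 SD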;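 further: Nile Red retained in pooled yeast measured as flow cytometry median fluorescence; higher means more Nile Red kept so more efflux inhibition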
sPLA2-III inh – Blocks human group III sPLA2 activity. QFRET BODIPY PC-A2 liposome hydrolysis, fluorescence. inhibition, % at 12.2 µM. 0.56% of 370,000 active. Q9NZ20;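 active means inhibition above mean plus 3 SD of compounds lying within the high and low control bounds, cut at about 19% in these data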
Target sequence (Q9NZ20 whole entry, looked up): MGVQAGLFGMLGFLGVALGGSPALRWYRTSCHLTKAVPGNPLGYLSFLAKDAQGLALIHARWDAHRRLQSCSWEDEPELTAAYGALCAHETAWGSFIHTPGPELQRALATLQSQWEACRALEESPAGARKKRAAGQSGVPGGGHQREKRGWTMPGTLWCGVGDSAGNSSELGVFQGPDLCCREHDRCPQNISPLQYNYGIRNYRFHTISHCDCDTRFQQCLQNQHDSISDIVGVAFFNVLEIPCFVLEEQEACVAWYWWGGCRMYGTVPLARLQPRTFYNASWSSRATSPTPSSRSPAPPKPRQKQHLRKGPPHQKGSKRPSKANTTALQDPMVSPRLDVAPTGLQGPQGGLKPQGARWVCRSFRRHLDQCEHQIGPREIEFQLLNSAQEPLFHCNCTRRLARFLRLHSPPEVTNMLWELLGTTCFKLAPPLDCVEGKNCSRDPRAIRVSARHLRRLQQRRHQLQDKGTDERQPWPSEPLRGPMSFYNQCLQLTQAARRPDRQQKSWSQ
MT1-MMP act inh – blocks activation of human MT1-MMP | P50281 | HT1080 RFP-PRO-GFP cells, GFP/RFP ratio fluorescence, overnight; percent of plate control window, DMSO zero | GFP/RFP ratio change, % at 20 µM | 0.061% of 360,000 active;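 active means GFP/RFP ratio change of at least 30% with cell ATP level not reduced by more than half and red fluorescence within 50% of control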
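Assay system – RFP-PRO-GFP reporter HT1080 cells · Compound dosing – single dose of 20 µM compound, 1% DMSO final · Incubation – overnight compound exposure at 37 °C · Measure – GFP/RFP fluorescence ratio · Benchmarks – DMSO wells and RFP-L50D-GFP cells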
TAG conf – confirmation of triacylglycerol accumulation inhibitors. shares compounds with H9c2 TAG inh. H9c2 lipid accumulation, Nile Red fluorescence; cells loaded with 200 µM oleic acid. inhibition, % at 12.5 µM. 71% of 990 active. AID 651629;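 active means mean inhibition across replicates of 40% or more; inactive means mean inhibition below 40%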
Of the large screens only hits and unclear results are named; the others gave an inactive call (follow-up assays come after a bar, where shown).

O=C(C(=O)N(C1CCCCC1)C1CCCCC1)c1ccccc1	none (no result: H9c2 TAG inh, Efflux pump mplx)
C[C@H]1[C@H](N(C)C)CC[C@@]23CCCN2C(=O)CCC[C@@H]13	none (no result: H9c2 TAG inh, Efflux pump mplx, MT1-MMP act inh)
CCCCCCC(=O)Oc1cccc(C2=CC(=O)CC(C)(C)C2=O)c1	none (no result: Efflux pump mplx)
CC1=NN(c2ccc(C)cc2)C(=O)/C1=C\C=C\c1ccccc1	none
FC(F)Oc1ccc(NC(=S)NCc2ccccc2)cc1	none
CC(C)C[C@@H](CNC(=O)OC(C)(C)C)NC(=O)c1nc[nH]c1C(=O)N[C@@H](CC(C)C)C(=O)CNC[C@H](CC(C)C)NC(=O)c1nc[nH]c1C(=O)N[C@@H](Cc1c[nH]c2ccccc12)C(=O)OC(C)(C)C	H9c2 TAG inh 60 | TAG conf 52
COc1ccc(-c2nc(NC(=O)C3CCN(c4nc5ccccc5o4)CC3)sc2C)cc1	H9c2 TAG inh 66 | TAG conf 58
CC(C)N1CCCCC(NC(=O)c2cccc(F)c2)C1=O (configuration not stated)	none (no result: H9c2 TAG inh, Efflux pump mplx, MT1-MMP act inh)
C/C(=N/NC(=O)c1ccc2c(c1)OCO2)c1cccc([N+](=O)[O-])c1	none
CC1CCc2sc(NC(=O)C3CC(Cl)=CCC3C(=O)O)c(C#N)c2C1 (configuration not stated)	none (no result: H9c2 TAG inh)
C#CCOCCOCCOCCNc1nc(N2CCN(C(=O)[C@H](CCCCN)n3cc([C@@H](N)CO)nn3)CC2)nc(N2CCN(C(=O)[C@H](CCCCN)n3cc([C@@H](N)CC(C)C)nn3)CC2)n1	H9c2 TAG inh 70 | TAG conf inactive
Cc1ccc(F)cc1C(=O)N1CCCC1(C)C(=O)NCC(C)C (configuration not stated)	none (no result: Efflux pump mplx)
CCCN(CC(=O)Nc1ccccc1OC)C(=O)CSC(=S)N1CCCC1	none
COc1cc(CCCN2CCNC[C@@H]2c2ccccc2)cc(OC)c1OC	H9c2 TAG inh 85.5 | TAG conf inactive
O=S(=O)(NCC(c1ccc2c(c1)OCO2)N1CCOCC1)c1ccc(Cl)cc1 (configuration not stated)	none
Cc1ccc2c(c1)-c1c(cnn1CC(=O)O)CO2	none
Cc1ccc2c(c1)-c1c(cnn1CC(=O)Nc1ccccc1N1CCN(C)CC1)CO2	H9c2 TAG inh 53 | TAG conf 51
CC1CCN(c2cc(N3CCN(C(=O)c4ccc(F)c(F)c4)CC3)c([N+](=O)[O-])cc2F)CC1	none
O=C1N=C(N2CCOCC2)S/C1=C/c1cc2c(cc1[N+](=O)[O-])OCO2	none
CCN1CCN(Cc2ccc(NC(=O)c3ccc(C)c(NC(=O)C(=O)c4c[nH]c5ccccc45)c3)cc2C(F)(F)F)CC1	H9c2 TAG inh 77 | TAG conf 79
COC(=O)c1ccc(Oc2cc(C)nc(SC)n2)cc1	H9c2 TAG inh 51 | TAG conf 41
COc1ccc(OCC(O)Cn2c(=N)n(Cc3ccccc3)c3ccccc32)cc1 (configuration not stated)	none
CCN1CCN(Cc2ccc(NC(=O)c3cc(NC(=O)C(=O)c4c[nH]c5ccccc45)cc(OC)c3)cc2C(F)(F)F)CC1	H9c2 TAG inh 104 | TAG conf 94
CN1CCN(c2cccc3c2S(=O)(=O)N[C@@H](Cc2ccccc2)CO3)CC1	none (no result: H9c2 TAG inh, Efflux pump mplx)
COc1ccc(S(=O)(=O)N2N=C(C)Oc3ccccc3C2=O)cc1	H9c2 TAG inh 63 | TAG conf 54
CCCCNC(=O)CSc1nc2ccc(Nc3nc(N4CCOCC4)nc(N4CCOCC4)n3)cc2s1	H9c2 TAG inh 57 | TAG conf inactive
COc1cc2c(c(OC)c1OC)-c1ccc(OC)c(=O)cc1C(NC(=O)c1ccccc1)CC2 (configuration not stated)	H9c2 TAG inh 55.1 (no result: Efflux pump mplx) | TAG conf 69.0
O=C(NNC(=O)c1cc2ccccc2cc1O)Nc1ccc(F)cc1F	none
CC(=O)O[C@H]1C(=O)[C@]2(C)[C@H]([C@H](OC(=O)c3ccccc3)[C@]3(O)C[C@H](OC(=O)[C@H](O)[C@@H](NC(=O)c4ccccc4)c4ccccc4)C(C)=C1C3(C)C)[C@]1(OC(C)=O)CO[C@@H]1C[C@@H]2O	H9c2 TAG inh 54 | TAG conf 57
Cc1ccccc1N=Nc1c(N)[nH]n(-c2ccccc2)c1=O	none (no result: H9c2 TAG inh, Efflux pump mplx, MT1-MMP act inh)
N#C/C(=C\c1ccc(OC(F)F)cc1)C(=O)N1CCCCC1	H9c2 TAG inh 83 | TAG conf inactive
COc1ccccc1NS(=O)(=O)c1ccc2ccccc2c1	none (no result: H9c2 TAG inh)
Cc1ccccc1-n1c(-c2ccc(Cl)cc2)cnc1SCC(=O)NC1CCS(=O)(=O)C1 (configuration not stated)	none (no result: H9c2 TAG inh)
CC(C)Oc1ccc(CC2CC(=O)NC2=O)cc1 (configuration not stated)	none

Source: PubChem BioAssay (several laboratories)
